Measurements published in ChEMBL document CHEMBL4689842, “EUbOPEN Chemogenomics Library wave 1” (2021).
Values joined by “and” are separate entries in the source; they are usually repeats but may differ in a detail not shown here. Equal values may be shown once.

System: Fibroblast
Assay: Multiplex assay against human fibroblast
Type: toxicity, cell-based
In short: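 Live cells carried four stains from seeding: Hoechst33342, BioTracker Green Microtubule Cytoskeleton Dye, MitoTracker Red and Annexin V Alexa Fluor 680. They were imaged on a CQ1 microscope at 37°C and 5% CO2 after compound addition. Using CellPathfinder machine-learning gating, cells were split into Hoechst high-intensity objects or normal cells, normal cells into healthy, pyknosed or fragmented nuclei, and pyknosed cells into mitotic or apoptotic; tubulin, mitochondrial-mass and membrane-permeability phenotypes are per cents of healthy-nucleus cells.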

[1] = 12 h, 1 µM, compound concentration 1 uM, replicate 1
[2] = 12 h, 1 µM, compound concentration 1 uM, replicate 2
[3] = 12 h, 10 µM, compound concentration 10 uM, replicate 1
[4] = 12 h, 10 µM, compound concentration 10 uM, replicate 2
[5] = 24 h, 1 µM, compound concentration 1 uM, replicate 1
[6] = 24 h, 1 µM, compound concentration 1 uM, replicate 2
[7] = 24 h, 10 µM, compound concentration 10 uM, replicate 1
[8] = 24 h, 10 µM, compound concentration 10 uM, replicate 2
[9] = 48 h, 1 µM, compound concentration 1 uM, replicate 1
[10] = 48 h, 1 µM, compound concentration 1 uM, replicate 2
[11] = 48 h, 10 µM, compound concentration 10 uM, replicate 1
[12] = 48 h, 10 µM, compound concentration 10 uM, replicate 2

Structure (SMILES): CNc1nc(NCc2ccc(NS(C)(=O)=O)cc2Cl)cc(-c2ccccn2)n1
- Population Apoptotic (%) [1]: 70%
- Population Fragmented Nuclei (%) [1]: 22%
- Population Healthy Nuclei (%) [1]: 41%
- Population Hoechst High Intensity Objects (%) [1]: 7%
- Population Membrane Permeable-Phenotype (%) [1]: 22%
- Population Mitochondria Different-Phenotype (%) [1]: 4%
- Population Mitotic Cells (%) [1]: 29%
- Population Normal (%) [1]: 92%
- Population Pyknosed Nuclei (%) [1]: 36%
- Population Tubulin-Different-Phenotype (%) [1]: 41%
- Total Cell Count [1]: 164
- Population Apoptotic (%) [2]: 33%
- Population Fragmented Nuclei (%) [2]: 11%
- Population Healthy Nuclei (%) [2]: 82%
- Population Hoechst High Intensity Objects (%) [2]: 8%
- Population Membrane Permeable-Phenotype (%) [2]: 0%
- Population Mitochondria Different-Phenotype (%) [2]: 9%
- Population Mitotic Cells (%) [2]: 66%
- Population Normal (%) [2]: 91%
- Population Pyknosed Nuclei (%) [2]: 5%
- Population Tubulin-Different-Phenotype (%) [2]: 11%
- Total Cell Count [2]: 61
- Population Apoptotic (%) [3]: 60%
- Population Fragmented Nuclei (%) [3]: 23%
- Population Healthy Nuclei (%) [3]: 39%
- Population Hoechst High Intensity Objects (%) [3]: 17%
- Population Membrane Permeable-Phenotype (%) [3]: 21%
- Population Mitochondria Different-Phenotype (%) [3]: 15%
- Population Mitotic Cells (%) [3]: 39%
- Population Normal (%) [3]: 82%
- Population Pyknosed Nuclei (%) [3]: 36%
- Population Tubulin-Different-Phenotype (%) [3]: 82%
- Total Cell Count [3]: 142
- Population Apoptotic (%) [4]: 57%
- Population Fragmented Nuclei (%) [4]: 6%
- Population Healthy Nuclei (%) [4]: 81%
- Population Hoechst High Intensity Objects (%) [4]: 9%
- Population Membrane Permeable-Phenotype (%) [4]: 12%
- Population Mitochondria Different-Phenotype (%) [4]: 32%
- Population Mitotic Cells (%) [4]: 42%
- Population Normal (%) [4]: 90%
- Population Pyknosed Nuclei (%) [4]: 11%
- Population Tubulin-Different-Phenotype (%) [4]: 30%
- Total Cell Count [4]: 56
- Population Apoptotic (%) [5]: 70%
- Population Fragmented Nuclei (%) [5]: 25%
- Population Healthy Nuclei (%) [5]: 53%
- Population Hoechst High Intensity Objects (%) [5]: 11%
- Population Membrane Permeable-Phenotype (%) [5]: 23%
- Population Mitochondria Different-Phenotype (%) [5]: 7%
- Population Mitotic Cells (%) [5]: 29%
- Population Normal (%) [5]: 88%
- Population Pyknosed Nuclei (%) [5]: 20%
- Population Tubulin-Different-Phenotype (%) [5]: 43%
- Total Cell Count [5]: 169
- Population Apoptotic (%) [6]: 25%
- Population Fragmented Nuclei (%) [6]: 8%
- Population Healthy Nuclei (%) [6]: 85%
- Population Hoechst High Intensity Objects (%) [6]: 1%
- Population Membrane Permeable-Phenotype (%) [6]: 0%
- Population Mitochondria Different-Phenotype (%) [6]: 11%
- Population Mitotic Cells (%) [6]: 75%
- Population Normal (%) [6]: 98%
- Population Pyknosed Nuclei (%) [6]: 5%
- Population Tubulin-Different-Phenotype (%) [6]: 11%
- Total Cell Count [6]: 67
- Population Apoptotic (%) [7]: 64%
- Population Fragmented Nuclei (%) [7]: 31%
- Population Healthy Nuclei (%) [7]: 46%
- Population Hoechst High Intensity Objects (%) [7]: 27%
- Population Membrane Permeable-Phenotype (%) [7]: 18%
- Population Mitochondria Different-Phenotype (%) [7]: 18%
- Population Mitotic Cells (%) [7]: 35%
- Population Normal (%) [7]: 72%
- Population Pyknosed Nuclei (%) [7]: 22%
- Population Tubulin-Different-Phenotype (%) [7]: 77%
- Total Cell Count [7]: 174
- Population Apoptotic (%) [8]: 50%
- Population Fragmented Nuclei (%) [8]: 20%
- Population Healthy Nuclei (%) [8]: 66%
- Population Hoechst High Intensity Objects (%) [8]: 10%
- Population Membrane Permeable-Phenotype (%) [8]: 4%
- Population Mitochondria Different-Phenotype (%) [8]: 26%
- Population Mitotic Cells (%) [8]: 50%
- Population Normal (%) [8]: 89%
- Population Pyknosed Nuclei (%) [8]: 12%
- Population Tubulin-Different-Phenotype (%) [8]: 17%
- Total Cell Count [8]: 71
- Population Apoptotic (%) [9]: 77%
- Population Fragmented Nuclei (%) [9]: 29%
- Population Healthy Nuclei (%) [9]: 63%
- Population Hoechst High Intensity Objects (%) [9]: 17%
- Population Membrane Permeable-Phenotype (%) [9]: 23%
- Population Mitochondria Different-Phenotype (%) [9]: 7%
- Population Mitotic Cells (%) [9]: 22%
- Population Normal (%) [9]: 82%
- Population Pyknosed Nuclei (%) [9]: 7%
- Population Tubulin-Different-Phenotype (%) [9]: 46%
- Total Cell Count [9]: 155
- Population Apoptotic (%) [10]: 50%
- Population Fragmented Nuclei (%) [10]: 28%
- Population Healthy Nuclei (%) [10]: 69%
- Population Hoechst High Intensity Objects (%) [10]: 8%
- Population Membrane Permeable-Phenotype (%) [10]: 4%
- Population Mitochondria Different-Phenotype (%) [10]: 2%
- Population Mitotic Cells (%) [10]: 50%
- Population Normal (%) [10]: 91%
- Population Pyknosed Nuclei (%) [10]: 2%
- Population Tubulin-Different-Phenotype (%) [10]: 38%
- Total Cell Count [10]: 105
- Population Apoptotic (%) [11]: 70%
- Population Fragmented Nuclei (%) [11]: 29%
- Population Healthy Nuclei (%) [11]: 61%
- Population Hoechst High Intensity Objects (%) [11]: 36%
- Population Membrane Permeable-Phenotype (%) [11]: 20%
- Population Mitochondria Different-Phenotype (%) [11]: 12%
- Population Mitotic Cells (%) [11]: 30%
- Population Normal (%) [11]: 63%
- Population Pyknosed Nuclei (%) [11]: 9%
- Population Tubulin-Different-Phenotype (%) [11]: 84%
- Total Cell Count [11]: 168
- Population Apoptotic (%) [12]: 100%
- Population Fragmented Nuclei (%) [12]: 27%
- Population Healthy Nuclei (%) [12]: 71%
- Population Hoechst High Intensity Objects (%) [12]: 41%
- Population Membrane Permeable-Phenotype (%) [12]: 15%
- Population Mitochondria Different-Phenotype (%) [12]: 3%
- Population Mitotic Cells (%) [12]: 0%
- Population Normal (%) [12]: 58%
- Population Pyknosed Nuclei (%) [12]: 1%
- Population Tubulin-Different-Phenotype (%) [12]: 79%
- Total Cell Count [12]: 203

Structure (SMILES): COc1ccc(Oc2cc(NCCC(F)(F)F)c3ncc(-c4ccc(C(=O)NC5CC5)c(C)c4)n3n2)c(F)c1F [BAY-1217389]
- Population Apoptotic (%) [3]: 63% and 54%
- Population Fragmented Nuclei (%) [3]: 28% and 27%
- Population Healthy Nuclei (%) [3]: 48% and 59%
- Population Hoechst High Intensity Objects (%) [3]: 18% and 14%
- Population Membrane Permeable-Phenotype (%) [3]: 18% and 15%
- Population Mitotic Cells (%) [3]: 36% and 45%
- Population Normal (%) [3]: 81% and 85%
- Population Pyknosed Nuclei (%) [3]: 23% and 12%
- Population Tubulin-Different-Phenotype (%) [3]: 45% and 31%
- Total Cell Count [3]: 203 and 339
- Population Apoptotic (%) [4]: 65% and 22%
- Population Fragmented Nuclei (%) [4]: 35% and 55%
- Population Healthy Nuclei (%) [4]: 33% and 28%
- Population Hoechst High Intensity Objects (%) [4]: 23% and 34%
- Population Membrane Permeable-Phenotype (%) [4]: 20%
- Population Mitochondria Different-Phenotype (%) [4]: 34% and 18%
- Population Mitotic Cells (%) [4]: 35% and 77%
- Population Normal (%) [4]: 76% and 65%
- Population Pyknosed Nuclei (%) [4]: 30% and 16%
- Population Tubulin-Different-Phenotype (%) [4]: 38% and 50%
- Total Cell Count [4]: 170 and 86
- Population Apoptotic (%) [7]: 77% and 48%
- Population Fragmented Nuclei (%) [7]: 30% and 23%
- Population Healthy Nuclei (%) [7]: 41% and 63%
- Population Hoechst High Intensity Objects (%) [7]: 15% and 13%
- Population Membrane Permeable-Phenotype (%) [7]: 12% and 8%
- Population Mitotic Cells (%) [7]: 22% and 51%
- Population Normal (%) [7]: 84% and 86%
- Population Pyknosed Nuclei (%) [7]: 27% and 13%
- Population Tubulin-Different-Phenotype (%) [7]: 59% and 27%
- Total Cell Count [7]: 211 and 319
- Population Fragmented Nuclei (%) [8]: 54% and 47%
- Population Healthy Nuclei (%) [8]: 20% and 36%
- Population Hoechst High Intensity Objects (%) [8]: 19% and 30%
- Population Membrane Permeable-Phenotype (%) [8]: 18% and 19%
- Population Mitochondria Different-Phenotype (%) [8]: 18% and 23%
- Population Mitotic Cells (%) [8]: 32% and 88%
- Population Normal (%) [8]: 80% and 69%
- Population Pyknosed Nuclei (%) [8]: 24% and 15%
- Population Tubulin-Different-Phenotype (%) [8]: 29% and 52%
